One data set deals with Artemia salina. Nature of the data set: Compound is evaluated in vitro for brine shrimp (Artemia salina) activity. The format is functional.
For the next data set, the system named is Trichostrongylus axei. Nature of the data set: Compound is evaluated in vivo for anthelmintic activity against Trichostrongylus axei (T.a) parasite in sheep; activity at 0.1 mg/kg. It counts as functional. An outline of the steps:
(§1)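 Sheep with patent infections randomly assigned; one sheep per compound, two vehicle-only controls. Single oral dose 0.1 mg/kg. Necropsy 7 days post-dose, residual worm burdens counted. Efficacy as % reduction from control, scored 0 = <50%, 1 = 51-75%, 2 = 76-95%, 3 = >95%.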

The test system of data set [1] is Teladorsagia circumcincta. Nature of the data set: Compound is evaluated in vivo for anthelmintic activity against Ostertagia circumcincta (Os. c) parasite in sheep; activity at 0.1 mg/kg. It counts as functional. The gist of the method: as §1
Data set [2] can be described thus: Compound is evaluated for acute toxicity in mice. To be noted: mouse, in vivo. The format is organism-based. The gist of the method:
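Male CD-1 mice, groups of five per dose randomly allocated; several doses given orally in vehicle by calibrated syringe with blunt-tipped needle. Deaths counted 7 days after dosing; estimated LD50 derived by the method of dose-pair responses.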

Another data set deals with Haemonchus contortus. Nature of the data set: Compound is evaluated in vivo for anthelmintic activity against Haemonchus contortus (H.c) parasite in sheep; activity at 0.1 mg/kg. The format is functional. The gist of the method:
as §1

Data set [3] has as its system Oesophagostomum columbianum. Nature of the data set: Compound is evaluated in vivo for anthelmintic activity against Oesophagostomum columbianum (Oe. c) parasite in sheep; activity at 0.1 mg/kg. The format is functional. An outline of the steps:
as §1

For data set [4], the system named is Trichostrongylus colubriformis. Nature of the data set: Compound is evaluated in vivo for anthelmintic activity against Trichostrongylus colubriformis (T.c) parasite in sheep; activity at 0.1 mg/kg. It counts as functional. The gist of the method:
as §1

Data set [5] has as its system Cooperia. Nature of the data set: Compound is evaluated in vivo for anthelmintic activity against Cooperia species (C. species) parasite in sheep; activity at 0.1 mg/kg. It counts as functional. An outline of the steps: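 Sheep with patent nematode infections, randomly assigned to treatment or control; one sheep per compound, two vehicle-only controls. Single oral dose of 0.1 mg/kg. Necropsy 7 days after dosing to count residual worm burdens. Efficacy is % reduction from control, scored 0 = <50%, 1 = 51–75%, 2 = 76–95%, 3 = >95%.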

In data set [6] the test system is Cooperia. Nature of the data set: Compound is evaluated in vivo for anthelmintic activity against Cooperia species (C. species) parasite in sheep; activity at 0.1 mg/kg; value ranges from 76-95%. The format is functional. An outline of the steps:
as §1

For the molecule `CC[C@H](C)[C@H]1O[C@@]2(C[C@@H]3C[C@@H](C/C=C(\C)[C@H](O[C@@H]4C[C@H](OC)C(O[C@H]5C[C@H](OC)[C@@H](O)[C@H](C)O5)[C@H](C)O4)[C@@H](C)/C=C/C=C4\CO[C@@H]5[C@H](O)C(C)=C[C@@H](C(=O)O3)[C@]45O)O2)C[C@H](O)[C@@H]1C` (some centres undefined), the IC100 in the data set with Artemia salina came out at 20850 ng/mL.

Molecule `CC[C@H](C)[C@H]1O[C@]2(C=C[C@@H]1C)C[C@@H]1C[C@@H](C/C=C(\C)[C@H](O[C@@H]3C[C@H](OC)C(O[C@H]4C[C@H](OC)[C@@H](O)[C@H](C)O4)[C@H](C)O3)[C@@H](C)/C=C/C=C3\CO[C@@H]4[C@H](O)C(C)=C[C@@H](C(=O)O1)[C@]34O)O2` (some centres undefined) yielded an IC100 in the data set with Artemia salina of 10415 ng/mL.

Consider `CC[C@H](C)[C@H]1O[C@@]2(C[C@@H]3C[C@@H](C/C=C(\C)[C@H](O[C@H]4C[C@H](OC)C(O[C@H]5C[C@H](OC)[C@@H](O)[C@H](C)O5)[C@H](C)O4)[C@@H](C)/C=C/C=C4\CO[C@@H]5[C@H](O)C(C)=C[C@@H](C(=O)O3)[C@]45O)O2)C[C@H](O)[C@@H]1C` (some centres undefined), for which, in the data set with Artemia salina, the IC100 was 650 ng/mL. Also, the Activity (in the data set on Trichostrongylus axei; in [1]; in the data set with Haemonchus contortus; in data set [3]; in data set [4]; with Cooperia [5]) was greater than 95% each time. For the same molecule, the LD50 in data set [2] amounted to 540 mg/kg.

In the case of `CC[C@H](C)[C@H]1O[C@]2(C=C[C@@H]1C)C[C@@H]1C[C@@H](C/C=C(\C)[C@H](O[C@H]3C[C@H](OC)C(O[C@H]4C[C@H](OC)[C@@H](O)[C@H](C)O4)[C@H](C)O3)[C@@H](C)/C=C/C=C3\CO[C@@H]4[C@H](O)C(C)=C[C@@H](C(=O)O1)[C@]34O)O2` (some centres undefined), in the data set with Artemia salina, the IC100 was found to be 870 ng/mL. Further, the Activity in the data set on Trichostrongylus axei is listed as greater than 95%; with Cooperia [6], 76%; in data set [1], greater than 95%; in the data set with Haemonchus contortus, greater than 95%; in data set [3], greater than 95%; in data set [4], greater than 95%. Also, the median lethal dose (LD50) in [2] worked out at 160 mg/kg.

In the data set with Artemia salina, `CC[C@H](C)[C@H]1O[C@]2(C=C[C@@H]1C)C[C@@H]1C[C@@H](C/C=C(\C)[C@@H](O[C@H]3C[C@H](OC)[C@@H](O[C@H]4C[C@H](OC)[C@@H](O)[C@H](C)O4)[C@H](C)O3)[C@@H](C)/C=C/C=C3\CO[C@@H]4[C@H](O)C(C)=C[C@@H](C(=O)O1)[C@]34O)O2` [ABAMECTIN COMPONENT B1A] gave an IC100 of 356 ng/mL. For the same molecule, the LD50 in [2] was 19 mg/kg.

For the molecule `CCC(C)C1O[C@]2(C=C[C@@H]1C)C[C@@H]1CC(C/C=C(\C)[C@@H](OC3C[C@H](OC)[C@@H](OC4C[C@H](OC)[C@@H](O)[C@H](C)O4)[C@H](C)O3)[C@@H](C)/C=C/C=C3\COC4[C@H](O)C(C)=CC(C(=O)O1)[C@]34O)O2` (some centres undefined) [AVERMECTIN B1A], the Activity (in the data set with Trichostrongylus axei; in data set [1]; in the data set with Haemonchus contortus; in data set [3]; in data set [4]; in the data set with Cooperia [5]) was greater than 95% throughout.

`COC1CC(OC2C(C)OC(O[C@@H]3/C(C)=C/C[C@@H]4C[C@@H](C[C@]5(CC(O)[C@H](C)[C@@H](C(C)C)O5)O4)OC(=O)[C@@H]4C=C(C)[C@@H](O)[C@H]5OC/C(=C\C=C\[C@@H]3C)[C@]54O)CC2OC)OC(C)C1O` (some centres undefined) [AVERMECTIN B2] yielded an IC100 in the data set with Artemia salina of 220 ng/mL. Besides, the Activity (in the data set with Trichostrongylus axei; in [1]; with Haemonchus contortus; in data set [3]; in [4]; in the data set on Cooperia [5]) was greater than 95% in each case. Moreover, the median lethal dose (LD50) in [2] was 50 mg/kg.

Source of the values: ChEMBL document CHEMBL1125321, “Synthesis and biological activity of 13-epi-avermectins: potent anthelmintic agents with an increased margin of safety” (J Med Chem, 1992).
